Assay results reported in ChEMBL document CHEMBL1144476, “Phenolic hydrazones are potent inhibitors of macrophage migration inhibitory factor proinflammatory activity and survival improving agents in sepsis” (J Med Chem, 2007).
pIC50: −log10 of the molar value.

How the values were obtained:
[1] = target: T1, Macrophage migration inhibitory factor (Homo sapiens, UniProt P14174); experiment: Inhibition of MIF tautomerase activity by spectrophotometric assay
T1 sequence (P14174 whole entry): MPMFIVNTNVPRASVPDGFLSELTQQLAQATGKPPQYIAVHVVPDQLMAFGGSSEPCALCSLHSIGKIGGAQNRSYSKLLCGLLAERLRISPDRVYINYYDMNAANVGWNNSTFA

Mus musculus [2] = experiment: Survival of CLP-induced BALB/c mouse at 4 mg/kg, ip after 3 days; format: functional; details: 72 h, route intraperitoneal
Outline: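 Male Balb/C mice (~8 weeks) given cecal ligation with a single 22G puncture under ketamine/xylazine anaesthesia. Subcutaneous antibiotic and saline resuscitation were given right after surgery. Dosing was 4 mg/kg intraperitoneally in 20% DMSO/80% saline, started 24 h post-CLP and repeated twice daily on days 2 and 3. The vehicle group was handled the same way. Survival was scored with n=13 per group.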

Mus musculus [3] = organism: Mus musculus; experiment: Inhibition of LPS-induced TNFalpha release in […] macrophages after 16 hrs; format: functional
Outline: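 […] macrophages (10⁵ cells) given compound at 0.01–100 μM 30 min before LPS stimulation; 16 h incubation, then TNF measured in culture supernatants by ELISA. Mean ± S.D, n=3.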

Compound | pIC50 [1] | survival at 4 mg/kg (Mus musculus [2]) | Activity (Mus musculus [3])
COc1ccc(N/N=C/c2ccc(O)c(Cl)c2)cc1 | 6.66 |  | 
CC(C)(C)OC(=O)N/N=C/c1ccc(O)cc1 | 5.26 |  | 
O=C(N/N=C/c1ccc(O)cc1)OCc1ccccc1 | 5.00 |  | 
COc1ccc(COC(=O)N/N=C/c2ccc(O)cc2)cc1 | 5.10 |  | 
COC(=O)N/N=C/c1ccc(O)cc1 | 4.26 |  | 
COc1ccc(N/N=C/c2ccc(O)c(Br)c2)cc1 | 6.48 |  | 
CCOC(=O)N/N=C/c1ccc(O)cc1 | 4.37 |  | 
COc1ccc(N/N=C/c2ccc(O)c(F)c2)cc1 | 6.89 | 65% | Dose-dependent effect

Further lines, with some results ahead:

pIC50 [1] | Compound | survival at 4 mg/kg (Mus musculus [2]) | Activity (Mus musculus [3])
< 3.30 | N/N=C/c1ccc(O)cc1 |  | 
3.52 | CN(/N=C/c1ccc(O)cc1)c1ccccc1 |  | 
6.32 | COc1ccc(N/N=C/c2ccc(O)cc2)cc1 |  | 
4.37 | CN/N=C/c1ccc(O)cc1 |  | 
5.59 | Oc1ccc(/C=N/Nc2ccccc2)cc1 |  | 
